Activity and IC50 data for 2 compounds are collected here from ChEMBL document CHEMBL1140994, “Ranking the selectivity of PubChem screening hits by activity-based protein profiling: MMP13 as a case study” (Bioorg Med Chem, 2009).

Calls of active or inactive are those of the source. The rule behind the calls is not given here.

Assay [1] has as its target A disintegrin and metalloproteinase with thrombospondin motifs 1 (Homo sapiens) (UniProt Q9UHI8). Kind of assay: Inhibition of human recombinant ADAMTS1 at 200 uM by HxBPyne probe-based competitive activity based protein profiling assay in presence of 5 uM HxBpane competitor. In outline:
(§1)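 Recombinant enzyme at 0.5 μM final in mouse liver soluble proteome (1 mg protein/mL in PBS). HxBPyne probe cocktail 0.5 μM total final, with inhibitor 200 μM or DMSO. Preincubated 30 min on ice, then UV 365 nm for 1 h on ice. Rhodamine-azide click chemistry, 1 h RT in dark. SDS-PAGE with in-gel fluorescence; band intensity given as % of DMSO control.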

The target of assay [2] is Interstitial collagenase (Homo sapiens) (UniProt P03956). Description: Inhibition of human recombinant MMP1 at 200 uM by HxBPyne probe-based competitive activity based protein profiling assay in presence of 5 uM HxBpane competitor. In outline:
as §1

Assay [3] has as its target 72 kDa type IV collagenase (Homo sapiens) (UniProt P08253). Kind of assay: Inhibition of human recombinant MMP2 at 200 uM by HxBPyne probe-based competitive activity based protein profiling assay in presence of 5 uM HxBpane competitor. In outline: as §1
Assay [4] has as its target T1, Neutrophil collagenase (Homo sapiens, UniProt P22894). Kind of assay: Inhibition of human recombinant MMP8 at 200 uM by HxBPyne probe-based competitive activity based protein profiling assay in presence of 5 uM HxBpane competitor. A digest of the protocol: as §1
Target sequence in this assay (P22894 101-467 limits assumed): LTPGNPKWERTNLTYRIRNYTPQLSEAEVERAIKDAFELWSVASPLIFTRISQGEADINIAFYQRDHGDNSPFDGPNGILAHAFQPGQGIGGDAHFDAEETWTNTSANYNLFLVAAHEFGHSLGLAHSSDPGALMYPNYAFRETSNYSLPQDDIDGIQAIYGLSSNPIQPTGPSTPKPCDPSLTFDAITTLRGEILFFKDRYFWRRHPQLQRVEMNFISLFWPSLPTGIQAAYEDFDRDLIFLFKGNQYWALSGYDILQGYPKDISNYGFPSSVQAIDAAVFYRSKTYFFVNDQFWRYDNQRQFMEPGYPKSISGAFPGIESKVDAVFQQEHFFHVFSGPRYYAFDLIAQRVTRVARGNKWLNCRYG
Assay [5] addresses Stromelysin-1 (Homo sapiens) (UniProt P08254). Description: Inhibition of human recombinant MMP3 at 200 uM by HxBPyne probe-based competitive activity based protein profiling assay in presence of 5 uM HxBpane competitor. In outline:
as §1

Assay [6] addresses T2, Collagenase 3 (Homo sapiens, UniProt P45452). Description: Inhibition of human recombinant MMP13 by HxBPyne probe-based competitive activity based protein profiling assay.
In assay [7] the target is T1, Neutrophil collagenase. Description: Inhibition of human recombinant MMP8 by fluorogenic substrate assay. In outline: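 Enzyme (MMP8 6 nM, MMP9 2 nM, MMP13 1.5 nM final) preincubated with inhibitor 30 min in 50 mM HEPES pH 7.5, 10 mM CaCl2, 0.05% Brij-35, at RT. Mca-PLGL-Dpa-AR-NH2 added at 5 μM; fluorescence (ex 328/em 393 nm) read each minute for 10 min. Initial rates by linear least squares; IC50 from variable-slope sigmoidal fit. Triplicate; mean with 95% CI.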
Target sequence in this assay (P22894 whole entry): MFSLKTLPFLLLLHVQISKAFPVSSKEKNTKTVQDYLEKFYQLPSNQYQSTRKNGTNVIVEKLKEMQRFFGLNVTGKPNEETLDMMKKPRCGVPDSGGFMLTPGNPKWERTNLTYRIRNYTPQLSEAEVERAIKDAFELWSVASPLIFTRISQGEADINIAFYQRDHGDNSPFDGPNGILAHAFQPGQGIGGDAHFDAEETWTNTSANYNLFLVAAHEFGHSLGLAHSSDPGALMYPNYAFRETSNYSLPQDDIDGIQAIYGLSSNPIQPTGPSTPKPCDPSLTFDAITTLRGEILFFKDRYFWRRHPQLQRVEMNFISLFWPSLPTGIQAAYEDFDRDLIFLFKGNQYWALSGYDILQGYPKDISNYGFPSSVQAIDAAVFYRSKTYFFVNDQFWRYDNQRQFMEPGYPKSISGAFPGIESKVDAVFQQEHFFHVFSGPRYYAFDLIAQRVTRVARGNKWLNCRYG

Assay [8] addresses Disintegrin and metalloproteinase domain-containing protein 12 (Homo sapiens) (UniProt O43184). Kind of assay: Inhibition of human recombinant ADAM12 at 200 uM by HxBPyne probe-based competitive activity based protein profiling assay in presence of 200 uM HxBpane competitor. In outline: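 Metalloprotease at 1.6 μM final in PBS, without liver proteome. HxBPyne probe cocktail 20 μM final, with inhibitor 200 μM or DMSO. Preincubated 30 min on ice, then irradiated 365 nm for 1 h on ice. Rhodamine-azide click chemistry, then SDS-PAGE and in-gel fluorescence scanning. Integrated band intensity expressed as % of DMSO control.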

The target in assay [9] is T2, Collagenase 3. Kind of assay: Inhibition of human recombinant MMP13 by fluorogenic substrate assay.
Assay [10] addresses T3, A disintegrin and metalloproteinase with thrombospondin motifs 5 (Homo sapiens) (UniProt Q9UNA0).
T3 sequence (whole entry): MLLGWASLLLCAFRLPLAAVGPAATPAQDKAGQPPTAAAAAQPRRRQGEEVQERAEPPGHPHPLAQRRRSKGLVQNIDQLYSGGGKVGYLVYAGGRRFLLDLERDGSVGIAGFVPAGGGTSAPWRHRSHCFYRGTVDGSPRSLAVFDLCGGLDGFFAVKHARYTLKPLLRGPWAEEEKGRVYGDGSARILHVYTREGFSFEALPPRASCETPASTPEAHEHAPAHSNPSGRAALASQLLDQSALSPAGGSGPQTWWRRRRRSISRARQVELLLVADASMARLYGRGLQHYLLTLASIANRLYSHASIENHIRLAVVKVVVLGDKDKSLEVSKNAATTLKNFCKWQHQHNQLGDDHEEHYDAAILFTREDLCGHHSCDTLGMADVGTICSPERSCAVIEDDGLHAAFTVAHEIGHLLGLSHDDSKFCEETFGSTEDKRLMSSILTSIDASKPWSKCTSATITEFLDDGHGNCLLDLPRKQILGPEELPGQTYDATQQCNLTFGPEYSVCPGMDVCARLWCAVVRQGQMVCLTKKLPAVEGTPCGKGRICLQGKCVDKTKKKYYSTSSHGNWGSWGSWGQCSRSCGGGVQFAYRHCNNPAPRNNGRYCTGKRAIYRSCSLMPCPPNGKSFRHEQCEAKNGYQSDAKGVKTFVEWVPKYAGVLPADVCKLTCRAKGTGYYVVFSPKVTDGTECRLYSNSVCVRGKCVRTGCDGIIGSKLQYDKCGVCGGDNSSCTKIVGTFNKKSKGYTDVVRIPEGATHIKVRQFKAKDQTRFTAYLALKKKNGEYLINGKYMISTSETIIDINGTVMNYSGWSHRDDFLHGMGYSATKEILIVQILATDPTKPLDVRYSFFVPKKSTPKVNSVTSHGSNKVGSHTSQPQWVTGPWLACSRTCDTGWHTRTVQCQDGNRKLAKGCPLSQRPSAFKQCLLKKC
Kind of assay: Inhibition of human recombinant ADAMTS5 at 200 uM by HxBPyne probe-based competitive activity based protein profiling assay in presence of 5 uM HxBpane competitor. A digest of the protocol: as §1

The target in assay [11] is Disintegrin and metalloproteinase domain-containing protein 10 (Homo sapiens) (UniProt O14672). Kind of assay: Inhibition of human recombinant ADAM10 at 200 uM by HxBPyne probe-based competitive activity based protein profiling assay in presence of 5 uM HxBpane competitor. A digest of the protocol:
as §1

Assay [12] deals with Endoplasmic reticulum aminopeptidase 1 (Homo sapiens) (UniProt Q9NZ08). Kind of assay: Inhibition of human recombinant PILS-AP at 200 uM by HxBPyne probe-based competitive activity based protein profiling assay in presence of 5 uM HxBpane competitor. In outline:
as §1

Stromelysin-1 (Homo sapiens), sequence (P08254 100-477 limits assumed): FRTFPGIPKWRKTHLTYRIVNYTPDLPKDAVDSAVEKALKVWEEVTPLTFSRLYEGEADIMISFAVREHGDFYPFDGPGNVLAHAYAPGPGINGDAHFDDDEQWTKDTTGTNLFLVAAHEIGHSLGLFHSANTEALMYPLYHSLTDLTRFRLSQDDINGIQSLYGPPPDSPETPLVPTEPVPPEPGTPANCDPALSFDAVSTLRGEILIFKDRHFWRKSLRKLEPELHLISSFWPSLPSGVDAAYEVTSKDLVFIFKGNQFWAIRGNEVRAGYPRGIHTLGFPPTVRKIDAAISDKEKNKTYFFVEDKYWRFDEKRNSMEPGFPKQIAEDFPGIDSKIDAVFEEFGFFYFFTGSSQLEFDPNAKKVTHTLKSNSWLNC
Interstitial collagenase (Homo sapiens), sequence (P03956 whole entry): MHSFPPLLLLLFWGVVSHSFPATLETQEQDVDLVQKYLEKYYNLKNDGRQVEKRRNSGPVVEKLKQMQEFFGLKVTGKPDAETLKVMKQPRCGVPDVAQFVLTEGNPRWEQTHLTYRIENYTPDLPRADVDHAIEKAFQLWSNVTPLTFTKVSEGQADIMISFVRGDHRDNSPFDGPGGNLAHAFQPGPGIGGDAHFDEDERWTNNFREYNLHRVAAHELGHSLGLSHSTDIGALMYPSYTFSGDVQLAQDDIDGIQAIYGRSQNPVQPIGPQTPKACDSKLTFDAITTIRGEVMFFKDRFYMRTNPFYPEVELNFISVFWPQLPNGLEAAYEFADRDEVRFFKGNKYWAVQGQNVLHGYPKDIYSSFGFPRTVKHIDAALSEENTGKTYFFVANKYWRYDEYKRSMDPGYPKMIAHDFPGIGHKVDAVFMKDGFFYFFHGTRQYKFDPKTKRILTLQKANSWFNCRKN
72 kDa type IV collagenase (Homo sapiens), sequence (P08253 110-660 limits assumed): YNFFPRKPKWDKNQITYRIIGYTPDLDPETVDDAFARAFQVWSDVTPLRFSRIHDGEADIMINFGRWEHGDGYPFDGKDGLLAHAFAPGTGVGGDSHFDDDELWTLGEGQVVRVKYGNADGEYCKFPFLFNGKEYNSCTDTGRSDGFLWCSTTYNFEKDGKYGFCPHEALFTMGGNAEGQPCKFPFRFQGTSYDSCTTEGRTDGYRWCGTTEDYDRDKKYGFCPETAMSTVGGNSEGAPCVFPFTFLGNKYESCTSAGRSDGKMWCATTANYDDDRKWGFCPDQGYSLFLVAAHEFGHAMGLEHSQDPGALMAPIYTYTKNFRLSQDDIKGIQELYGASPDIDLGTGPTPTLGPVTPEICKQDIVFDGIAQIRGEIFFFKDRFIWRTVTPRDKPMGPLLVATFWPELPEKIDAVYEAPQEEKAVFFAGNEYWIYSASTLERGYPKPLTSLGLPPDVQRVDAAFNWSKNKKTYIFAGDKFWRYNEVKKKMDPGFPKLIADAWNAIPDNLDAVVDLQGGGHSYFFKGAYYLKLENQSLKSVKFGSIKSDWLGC
Endoplasmic reticulum aminopeptidase 1 (Homo sapiens), sequence (Q9NZ08 whole entry): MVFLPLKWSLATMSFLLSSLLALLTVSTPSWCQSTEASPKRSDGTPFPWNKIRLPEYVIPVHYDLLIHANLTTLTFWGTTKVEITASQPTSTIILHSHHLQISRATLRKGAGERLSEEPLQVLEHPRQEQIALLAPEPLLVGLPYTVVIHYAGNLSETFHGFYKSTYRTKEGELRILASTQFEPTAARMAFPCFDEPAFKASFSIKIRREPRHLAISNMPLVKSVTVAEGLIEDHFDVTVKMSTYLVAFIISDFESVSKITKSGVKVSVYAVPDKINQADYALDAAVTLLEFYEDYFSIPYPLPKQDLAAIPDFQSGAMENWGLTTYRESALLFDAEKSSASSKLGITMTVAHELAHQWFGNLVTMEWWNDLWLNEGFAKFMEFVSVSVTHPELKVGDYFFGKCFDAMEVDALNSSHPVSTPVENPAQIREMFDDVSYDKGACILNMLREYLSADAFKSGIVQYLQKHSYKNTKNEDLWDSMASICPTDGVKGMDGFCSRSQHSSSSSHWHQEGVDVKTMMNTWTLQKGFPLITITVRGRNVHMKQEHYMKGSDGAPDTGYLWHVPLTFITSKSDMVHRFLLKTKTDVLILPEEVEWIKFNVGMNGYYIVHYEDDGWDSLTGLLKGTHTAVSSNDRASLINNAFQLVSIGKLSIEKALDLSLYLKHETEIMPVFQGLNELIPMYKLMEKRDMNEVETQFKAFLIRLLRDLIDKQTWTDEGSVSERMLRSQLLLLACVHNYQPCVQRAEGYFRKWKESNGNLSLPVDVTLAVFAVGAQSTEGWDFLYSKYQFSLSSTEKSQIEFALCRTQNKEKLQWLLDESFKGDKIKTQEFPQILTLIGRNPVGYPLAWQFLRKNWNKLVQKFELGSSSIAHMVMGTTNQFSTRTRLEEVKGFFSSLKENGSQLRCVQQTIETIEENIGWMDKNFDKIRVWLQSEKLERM
Disintegrin and metalloproteinase domain-containing protein 12 (Homo sapiens), sequence (O43184 whole entry, the tested form may be a part): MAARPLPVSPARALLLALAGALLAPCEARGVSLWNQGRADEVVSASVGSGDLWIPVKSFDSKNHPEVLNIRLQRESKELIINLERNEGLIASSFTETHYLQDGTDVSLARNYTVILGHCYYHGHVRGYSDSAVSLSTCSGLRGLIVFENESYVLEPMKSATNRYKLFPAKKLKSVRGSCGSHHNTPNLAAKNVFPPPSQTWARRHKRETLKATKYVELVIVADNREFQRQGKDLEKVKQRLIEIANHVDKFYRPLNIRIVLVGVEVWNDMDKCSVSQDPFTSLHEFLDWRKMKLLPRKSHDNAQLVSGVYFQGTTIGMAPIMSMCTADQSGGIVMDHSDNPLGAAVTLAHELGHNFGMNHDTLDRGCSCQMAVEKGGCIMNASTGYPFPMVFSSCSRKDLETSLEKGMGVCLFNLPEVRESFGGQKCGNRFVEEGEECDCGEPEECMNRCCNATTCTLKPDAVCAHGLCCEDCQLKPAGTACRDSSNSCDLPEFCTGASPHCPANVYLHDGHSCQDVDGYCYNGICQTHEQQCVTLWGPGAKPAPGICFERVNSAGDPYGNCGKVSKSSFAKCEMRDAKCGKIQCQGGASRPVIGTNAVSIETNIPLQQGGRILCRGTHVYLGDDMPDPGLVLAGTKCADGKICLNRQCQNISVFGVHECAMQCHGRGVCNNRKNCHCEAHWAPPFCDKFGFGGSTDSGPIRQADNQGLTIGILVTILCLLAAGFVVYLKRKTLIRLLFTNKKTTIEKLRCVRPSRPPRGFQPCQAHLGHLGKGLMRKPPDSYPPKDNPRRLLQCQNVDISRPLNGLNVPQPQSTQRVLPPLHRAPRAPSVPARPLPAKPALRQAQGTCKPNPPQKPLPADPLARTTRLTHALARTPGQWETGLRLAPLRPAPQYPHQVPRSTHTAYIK
A disintegrin and metalloproteinase with thrombospondin motifs 1 (Homo sapiens), sequence (Q9UHI8 whole entry): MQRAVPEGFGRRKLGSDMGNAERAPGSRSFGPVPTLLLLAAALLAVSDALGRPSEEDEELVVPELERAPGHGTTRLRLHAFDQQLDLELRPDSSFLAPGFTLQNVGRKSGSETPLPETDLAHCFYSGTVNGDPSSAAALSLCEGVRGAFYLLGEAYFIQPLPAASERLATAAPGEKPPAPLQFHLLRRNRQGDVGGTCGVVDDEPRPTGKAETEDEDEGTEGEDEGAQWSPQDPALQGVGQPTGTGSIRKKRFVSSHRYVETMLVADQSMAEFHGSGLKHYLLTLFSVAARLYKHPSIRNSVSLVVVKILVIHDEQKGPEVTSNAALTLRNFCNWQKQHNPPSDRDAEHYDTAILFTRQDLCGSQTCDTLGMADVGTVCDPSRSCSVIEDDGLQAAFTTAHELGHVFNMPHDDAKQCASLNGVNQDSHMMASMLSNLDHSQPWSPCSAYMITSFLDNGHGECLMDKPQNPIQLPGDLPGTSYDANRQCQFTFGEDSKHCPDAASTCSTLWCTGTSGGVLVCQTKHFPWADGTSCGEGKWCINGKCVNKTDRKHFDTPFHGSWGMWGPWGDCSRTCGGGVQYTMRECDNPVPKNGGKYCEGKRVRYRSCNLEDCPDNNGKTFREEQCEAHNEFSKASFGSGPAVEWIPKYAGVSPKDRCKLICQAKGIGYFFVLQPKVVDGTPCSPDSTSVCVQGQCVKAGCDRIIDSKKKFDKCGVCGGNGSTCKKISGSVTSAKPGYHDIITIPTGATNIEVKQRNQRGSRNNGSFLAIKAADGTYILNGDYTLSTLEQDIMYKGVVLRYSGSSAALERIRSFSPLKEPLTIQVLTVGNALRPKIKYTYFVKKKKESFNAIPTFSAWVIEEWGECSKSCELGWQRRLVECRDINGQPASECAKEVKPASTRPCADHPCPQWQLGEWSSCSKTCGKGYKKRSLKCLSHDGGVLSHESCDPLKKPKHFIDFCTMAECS

For the compound `COc1ccc(CSc2nc(C)cc(O)n2)cc1`, the result (in assay [1]; in assay [2]; in assay [3]; at Neutrophil collagenase [4]; in [5]; in [8]) was inactive. The result in assay [10], in [11] and in [12] was inactive. Also, the concentration for half-maximal inhibition (IC50) (usually the concentration that gives 50% inhibition) on Collagenase 3 [6] is 20 µM; at Neutrophil collagenase [7], above 100 µM; on Collagenase 3 [9] it was 1.6 µM.
As for `Oc1nc(SCc2ccc(Cl)cc2)nc2c1CCC2`, the result (in assay [1]; in assay [2]; in assay [3]; on Neutrophil collagenase [4]; in assay [5]; in assay [8]) was inactive. Also, the outcome in assay [10], in assay [11] and in assay [12] was inactive. Moreover, the IC50 at Collagenase 3 [6] is 3.8 µM; at Neutrophil collagenase [7], above 100 µM; on Collagenase 3 [9], 0.92 µM.
